Measured values: PubChem BioAssay AID624011 (Broad Institute, 2012)
Activity calls are given as the source filed them.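 The calls were made as follows: active = fitted curve reaching 35% inhibition at both 405 and 600 nm absorbance, in duplicate, within twice the top valid dose; inactive = the rest, including signal rising instead of falling.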

Tested on: not listed separately
Assay: bacterial growth inhibition with EDDHA chelator – absorbance 405 nm, dry powder, set 2, dose response (AID 624011)
Details: P. aeruginosa + EDDHA, pyoverdine absorbance 405 nm, 24-30 h; at 50 µM (top of the series)
In short: (§1)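 Assay system – Pseudomonas aeruginosa strain ATCC 15692, whole bacterial cells · Amount – bacterial inoculum at final OD600 of 0.0000005 · Also added – EDDHA, 2 µM final · Schedule – bacterial growth with compound 24-30 h at 37 °C, humidified · Technique – absorbance 405 nm (pyoverdine)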

SMILES	activity change, negative = inhibition
N#CC(c1ccc(C(F)(F)F)cc1)c1cccc(Cl)n1 (configuration not stated)	-7.8% (inactive)
N#CC(c1cccc(Cl)n1)c1ccccc1OC(F)(F)F (configuration not stated)	-13.5% (inactive)
CCCCC(C#N)c1ccc(Cl)cc1 (configuration not stated)	-0.942% (inactive)
N#CC(c1cccc(Cl)n1)c1ccc(Cl)cc1Cl (configuration not stated)	-12.6% (inactive)
N#CC(c1ccc(C(F)(F)F)cc1)c1cccc(C(F)(F)F)n1 (configuration not stated)	0.339% (inactive)
N#Cc1ccc(C(C#N)c2ccc(Cl)cc2)nc1 (configuration not stated)	-6.67% (inactive)
N#Cc1cccc(C(C#N)c2ccc(Cl)cc2Cl)n1 (configuration not stated)	-7.16% (inactive)
CCCCC(C#N)c1ccc(Cl)cc1Cl (configuration not stated)	4.33% (inactive)
N#CC(c1ccc(Cl)cc1)c1ccc(C(F)(F)F)cn1 (configuration not stated)	5.88% (inactive)
N#CC(c1ccc(Cl)cc1Cl)c1ncccc1Cl (configuration not stated)	5.69% (inactive)
N#CC(CC1CC1)c1ccc(Cl)cc1 (configuration not stated)	-6.92% (inactive)
N#CC(c1ccc(C(F)(F)F)cc1)c1ccc(C(F)(F)F)c(Cl)n1 (configuration not stated)	0.565% (inactive)
N#Cc1cccc(C(C#N)c2ccccc2OC(F)(F)F)n1 (configuration not stated)	4.18% (inactive)
Cc1ccc(C(C#N)c2ccccc2OC(F)(F)F)nc1C#N (configuration not stated)	1.92% (inactive)
CCCCC(C#N)c1ccc(Cl)cc1F (configuration not stated)	-9.53% (inactive)
N#CC(c1ccc(C(F)(F)F)c(Cl)n1)c1ccc(Cl)cc1Cl (configuration not stated)	5.25% (inactive)
N#CC(c1ccc(Cl)cc1)c1ccc(C(F)(F)F)c(Cl)n1 (configuration not stated)	1.79% (inactive)
N#CC(c1cccc(C(F)(F)F)n1)c1ccccc1OC(F)(F)F (configuration not stated)	-5.85% (inactive)
CCCCC(C#N)c1ccccc1OC(F)(F)F (configuration not stated)	1.13% (inactive)
CCCCC(C#N)c1ccc(C(F)(F)F)cc1 (configuration not stated)	-7.42% (inactive)
N#Cc1ccc(C(C#N)c2ccc(Cl)cc2Cl)nc1 (configuration not stated)	3.9% (inactive)
CC(C)CC(C#N)c1ccc(Cl)cc1 (configuration not stated)	1.37% (inactive)
Cc1ccc(C(C#N)c2ccc(Cl)cc2)nc1 (configuration not stated)	-6.12% (inactive)
CCCC(C#N)c1ccc(Cl)cc1 (configuration not stated)	1.22% (inactive)
CCCCC(C#N)c1ccc(F)cc1 (configuration not stated)	-8.06% (inactive)
N#Cc1cccc(C(C#N)c2ccc(Cl)cc2)n1 (configuration not stated)	-11.7% (inactive)
N#CC(c1ccc(C(F)(F)F)c(Cl)n1)c1ccc(Cl)cc1F (configuration not stated)	-8.56% (inactive)
N#CC(c1ccc(C(F)(F)F)c(Cl)n1)c1ccccc1OC(F)(F)F (configuration not stated)	2.22% (inactive)
Cc1ccc(C(C#N)c2ccc(Cl)cc2)nc1C#N (configuration not stated)	-8.79% (inactive)
CC(C#N)(c1ccc(Cl)cc1)c1ccc(C(F)(F)F)cn1 (configuration not stated)	-3.64% (inactive)

Tested on: P. aeruginosa + EDDHA, pyoverdine absorbance 405 nm, 24-30 h
Assay: as above
Details: not given
In short: as §1

SMILES	AC35
N#CC(c1ccc(F)cc1)c1cccc(C(F)(F)F)n1 (configuration not stated)	17.6 µM
N#CC(c1ccc(Cl)cc1)c1cccc(Cl)n1 (configuration not stated)	18 µM
N#CC(c1cccc(Cl)n1)c1ccc(Cl)cc1F (configuration not stated)	19.6 µM
N#CC(c1ccc(Cl)cc1)c1cccc(C(F)(F)F)n1 (configuration not stated)	7.35 µM
COc1cccc(C(C#N)c2ccc(F)cc2)n1 (configuration not stated)	> 50 µM (inactive)
N#CC(c1ccc(Cl)cc1)c1ncccc1Cl (configuration not stated)	33.6 µM
N#CC(c1cccc(C(F)(F)F)n1)c1ccc(Cl)cc1F (configuration not stated)	26.2 µM
